Laboratory results reported in publication PMC10373460 (ACS Omega, 2023).
“Also recorded” adds a separate entry of the source.

Assays:
[1] = biological target: α-glucosidase from S. cerevisiae E.C. 3.2.1.20 (Saccharomyces cerevisiae, UniProt P53341); assay: Inhibition of α-glucosidase activity in vitro; format: biochemical; details: for inhibition at 10 µM: read-out: %inhibition (10 μM)
α-glucosidase = α-glucosidase (Saccharomyces cerevisiae, UniProt P53341); assay: Enzyme kinetic study; format: biochemical; details: for inhibition mode: Lineweaver–Burk plots, Km increased, Vmax unaffected
α-glucosidase, sequence (P53341 whole entry): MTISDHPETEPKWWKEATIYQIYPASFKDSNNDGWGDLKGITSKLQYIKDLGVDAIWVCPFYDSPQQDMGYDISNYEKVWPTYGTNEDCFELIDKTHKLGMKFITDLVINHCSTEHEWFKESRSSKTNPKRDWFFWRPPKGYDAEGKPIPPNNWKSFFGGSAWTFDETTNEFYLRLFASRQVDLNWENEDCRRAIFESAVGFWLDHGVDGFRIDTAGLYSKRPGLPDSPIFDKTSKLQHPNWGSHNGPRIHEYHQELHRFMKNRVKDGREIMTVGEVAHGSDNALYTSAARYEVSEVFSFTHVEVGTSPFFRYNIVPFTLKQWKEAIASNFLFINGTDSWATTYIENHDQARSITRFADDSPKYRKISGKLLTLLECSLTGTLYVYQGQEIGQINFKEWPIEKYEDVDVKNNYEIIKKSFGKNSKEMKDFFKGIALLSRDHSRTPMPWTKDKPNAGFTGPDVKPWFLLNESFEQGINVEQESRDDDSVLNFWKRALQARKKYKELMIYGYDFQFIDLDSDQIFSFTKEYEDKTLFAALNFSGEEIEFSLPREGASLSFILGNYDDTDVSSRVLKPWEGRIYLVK
Summary of the method: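 S. cerevisiae α-glucosidase solution (0.1 U/mL) and pNPG substrate solution (1 mM) prepared in […] pH 6.9 phosphate buffer. Enzyme preincubated with test compound (DMSO stock) for 10 min at 37 °C, then substrate added for 20 min at 37 °C. Stopped with 1 M Na2CO3, read at 405 nm. Lineweaver–Burk plots at several inhibitor concentrations; Ki from secondary replot of slope versus concentration.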

α-glucosidase from S. cerevisiae E.C. 3.2.1.20, sequence (P53341 whole entry): as above

| Structure (SMILES) | IC50 [1] | other results |
| --- | --- | --- |
| O=c1cc(O)c2ccccc2o1 [4-hydroxycoumarin] | > 200 µM | – |
| O=c1oc2ccccc2c(O)c1C(c1ccccc1)c1c(O)c2ccccc2oc1=O [Compound 1, 3,3′-(Phenylmethylene)bis(4-hydroxy-2H-chromen-2-one)] | 30.8 ± 1.25 µM | – |
| O=c1oc2ccccc2c(O)c1C(c1ccccc1Cl)c1c(O)c2ccccc2oc1=O [Compound 2, 3,3′-((2-Chlorophenyl)methylene)bis(4-hydroxy-2H-chromen-2-one)] | 8.12 ± 0.59 µM | – |
| O=c1oc2ccccc2c(O)c1C(c1cccc(Cl)c1)c1c(O)c2ccccc2oc1=O [Compound 3, 3,3′-((3-Chlorophenyl)methylene)bis(4-hydroxy-2H-chromen-2-one)] | 6.06 ± 0.06 µM | – |
| O=c1oc2ccccc2c(O)c1C(c1ccc(Cl)cc1)c1c(O)c2ccccc2oc1=O [Compound 4, 3,3′-((4-Chlorophenyl)methylene)bis(4-hydroxy-2H-chromen-2-one)] | 3.19 ± 0.41 µM | – |
| O=c1oc2ccccc2c(O)c1C(c1ccc(F)cc1)c1c(O)c2ccccc2oc1=O [Compound 5, 3,3′-((4-Fluorophenyl)methylene)bis(4-hydroxy-2H-chromen-2-one)] | 12.31 ± 0.08 µM | – |
| O=c1oc2ccccc2c(O)c1C(c1ccc(Br)cc1)c1c(O)c2ccccc2oc1=O [Compound 6, 3,3′-((4-Bromophenyl)methylene)bis(4-hydroxy-2H-chromen-2-one)] | 2.95 ± 0.05 µM | – |
| O=c1oc2ccccc2c(O)c1C(c1ccc(Cl)cc1Cl)c1c(O)c2ccccc2oc1=O [Compound 7, 3,3′-((2,4-Dichlorophenyl)methylene)bis(4-hydroxy-2H-chromen-2-one)] | 3.15 ± 0.31 µM | – |
| O=c1oc2ccccc2c(O)c1C(c1ccc(Cl)c(Cl)c1)c1c(O)c2ccccc2oc1=O [Compound 8, 3,3′-((3,4-Dichlorophenyl)methylene)bis(4-hydroxy-2H-chromen-2-one)] | 1.9 ± 0.14 µM | – |
| O=c1oc2ccccc2c(O)c1C(c1cccc([N+](=O)[O-])c1)c1c(O)c2ccccc2oc1=O [Compound 9, 3,3′-((3-Nitrophenyl)methylene)bis(4-hydroxy-2H-chromen-2-one)] | 14.8 ± 0.32 µM | – |
| O=c1oc2ccccc2c(O)c1C(c1ccc(Br)c([N+](=O)[O-])c1)c1c(O)c2ccccc2oc1=O [Compound 10, 3,3′-((4-Bromo-3-nitrophenyl)methylene)bis(4-hydroxy-2H-chromen-2-one)] | 3.41 ± 0.17 µM | – |
| O=c1oc2ccccc2c(O)c1C(c1ccc(F)c(Br)c1)c1c(O)c2ccccc2oc1=O [Compound 11, 3,3′-((3-Bromo-4-fluorophenyl)methylene)bis(4-hydroxy-2H-chromen-2-one)] | 2.89 ± 0.25 µM | – |
| O=c1oc2ccccc2c(O)c1C(c1ccc(O)c(Br)c1)c1c(O)c2ccccc2oc1=O [Compound 12, 3,3′-((3-Bromo-4-hydroxyphenyl)methylene)bis(4-hydroxy-2H-chromen-2-one)] | 4.15 ± 0.06 µM | – |
| COc1ccc(C(c2c(O)c3ccccc3oc2=O)c2c(O)c3ccccc3oc2=O)cc1Br [Compound 13, 3,3′-((3-Bromo-4-methoxyphenyl)methylene)bis(4-hydroxy-2H-chromen-2-one)] | 3.8 ± 0.05 µM | – |
| O=c1oc2ccccc2c(O)c1C(c1cc(Br)c(O)c(Br)c1)c1c(O)c2ccccc2oc1=O [Compound 14, 3,3′-((3,5-Dibromo-4-hydroxyphenyl)methylene)bis(4-hydroxy-2H-chromen-2-one)] | 2.38 ± 0.24 µM | – |
| COc1cc(C(c2c(O)c3ccccc3oc2=O)c2c(O)c3ccccc3oc2=O)ccc1O [Compound 15, 3,3′-((4-Hydroxy-3-methoxyphenyl)methylene)bis(4-hydroxy-2H-chromen-2-one)] | 15.2 ± 0.45 µM | – |
| COc1cc(C(c2c(O)c3ccccc3oc2=O)c2c(O)c3ccccc3oc2=O)cc(Br)c1O [Compound 16, 3,3′-((3-Bromo-4-hydroxy-5-methoxyphenyl)methylene)bis(4-hydroxy-2H-chromen-2-one)] | 5.1 ± 0.18 µM | – |
| COc1c(Br)cc(C(c2c(O)c3ccccc3oc2=O)c2c(O)c3ccccc3oc2=O)cc1Br [Compound 17, 3,3′-((3,5-Dibromo-4-methoxyphenyl)methylene)bis(4-hydroxy-2H-chromen-2-one)] | – | Ki (α-glucosidase): 4.81 µM; inhibition at 10 µM [1]: 99.77 ± 0.49% |
| CCCCOc1c(Br)cc(C(c2c(O)c3ccccc3oc2=O)c2c(O)c3ccccc3oc2=O)cc1Br [Compound 18, 3,3′-((3,5-Dibromo-4-butoxyphenyl)methylene)bis(4-hydroxy-2H-chromen-2-one)] | – | Ki (α-glucosidase): 3.93 µM; inhibition mode (α-glucosidase): competitive inhibition; also recorded: competitive binding mode; inhibition at 10 µM [1]: 99.67 ± 0.42% |
| CCCCCCCCOc1c(Br)cc(C(c2c(O)c3ccccc3oc2=O)c2c(O)c3ccccc3oc2=O)cc1Br [Compound 19, 3,3′-((3,5-Dibromo-4-(octyloxy)phenyl)methylene)bis(4-hydroxy-2H-chromen-2-one)] | – | Ki (α-glucosidase): 1.8 µM; inhibition mode (α-glucosidase): competitive inhibition; inhibition at 10 µM [1]: 98.95 ± 0.26% |
